Laboratory results reported in ChEMBL document CHEMBL1122537, “Acidic furo[3,2-b]indoles. A new series of potent antiallergy agents” (J Med Chem, 1984).

Species: Cavia porcellus
Experiment: Compound was evaluated in vitro by SDT (Schultz-Dale Test) against isolated guinea pig lung strips repeatedly challenged with antigen in the presence of an antihistamine (H1) at a concentration […].
Type: functional
How it was run: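 Lung strips in Tyrode's pH 7.4, 37 °C, with mepyramine 1 µM, at 300 mg base-line tension. Drug in 0.2% NaHCO3 is added 15 min before the ovalbumin bolus. Percent inhibition is taken against the tissue's prior control contraction, usually on four or more tissues. IC50 by linear regression.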

SMILES	IC50 [nM]
CC(C)NCC(O)c1ccc(O)c(O)c1 (stereo unspecified) [ISOPROTERENOL]	0.15

Species: Cavia porcellus
Experiment: Compound was evaluated in vitro by SDT (Schultz-Dale Test) against isolated guinea pig lung strips repeatedly challenged with antigen in the presence of an antihistamine (H1) at a concentration 30 uM; i = No significant activity at 1.0 uM
Type: functional

SMILES	IC50
CCCCCCCCCOc1c(C(=O)Nc2nn[nH]n2)oc2c3ccccc3n(-c3ccccc3)c12	No significant activity

Species: Cavia porcellus
Experiment: Compound was evaluated in vitro by SDT (Schultz-Dale Test) against isolated guinea pig lung strips repeatedly challenged with antigen in the presence of an antihistamine (H1); c = No activity at a concentration 30 uM
Type: functional

SMILES	IC50
COc1c(-c2nn[nH]n2)oc2c3ccccc3n(C)c12	No activity
COc1c(C(=O)O)oc2c3ccccc3n(C)c12	No activity

Species: Cavia porcellus
Experiment: In vitro Schultz-Dale Test against isolated guinea pig lung strips repeatedly challenged with antigen in the presence of an antihistamine (H1) at a concentration 30 uM.
Type: functional

SMILES	IC50 [nM]
COc1ccc2c(c1)c1oc(-c3nn[nH]n3)c(OC)c1n2-c1ccccc1	1500
CCOc1c(-c2nn[nH]n2)oc2c3cc(OC)ccc3n(-c3ccccc3)c12	1700
COc1ccc2c(c1)c1oc(C(=O)Nc3nn[nH]n3)c(OC(C)C)c1n2-c1ccccc1	2800
COc1c(-c2nn[nH]n2)oc2c3ccccc3n(-c3ccccc3)c12	2900
COc1c(C(=O)Nc2nn[nH]n2)oc2c3ccccc3n(-c3ccccc3)c12	500
CCOc1c(C(=O)O)oc2c3ccccc3n(-c3ccccc3)c12	3200
CC(C)Oc1c(C(=O)Nc2nn[nH]n2)oc2c3ccccc3n(-c3ccccc3)c12	60
CCCc1c2c(c(O)c3c(=O)cc(C(=O)O)oc13)CCCC2 [PROXICROMIL]	6300
CCOc1c(C(=O)O)oc2c3cc(OC)ccc3n(-c3ccccc3)c12	4300
CCCc1c(OCC(O)COc2ccc3c(=O)cc(C(=O)O)oc3c2CCC)ccc(C(C)=O)c1O (stereo unspecified) [FPL-55712]	2400
COc1c(C(=O)O)oc2c3ccccc3n(-c3ccccc3)c12	4600
CC(C)Oc1c(C(=O)O)oc2c3ccccc3n(-c3ccccc3)c12	3700
COc1c(C(=O)Nc2nn[nH]n2)oc2c3ccccc3n(C)c12	21600
CCOc1c(C(=O)Nc2nn[nH]n2)oc2c3cc(OC)ccc3n(-c3ccccc3)c12	2200
CCOc1c(-c2nn[nH]n2)oc2c3ccccc3n(-c3ccccc3)c12	3200
COc1ccc2c(c1)c1oc(C(=O)O)c(OC)c1n2-c1ccccc1	2800
COc1ccc2c(c1)c1oc(C(=O)Nc3nn[nH]n3)c(OC)c1n2-c1ccccc1	900
CCOc1c(C(=O)Nc2nn[nH]n2)oc2c3ccccc3n(-c3ccccc3)c12	200

Species: Cavia porcellus
Experiment: Compound was evaluated in vitro by SDT (Schultz-Dale Test) against isolated guinea pig lung strips repeatedly challenged with antigen in the presence of an antihistamine (H1); b = No activity at a concentration 30 uM
Type: functional

SMILES	inhibition
COC(=O)c1oc2c3ccccc3n(-c3ccccc3)c2c1OC	No activity

Species: Cavia porcellus
Experiment: Compound was evaluated in vitro by SDT (Schultz-Dale Test) against isolated guinea pig lung strips repeatedly challenged with antigen in the presence of an antihistamine (H1) at a concentration 10 uM
Type: functional

SMILES	inhibition at 10 µM [%]
O=C(O)c1cc2c(o1)c1ccccc1n2-c1ccccc1	33
CCOc1c(C(=O)OC)oc2c3cc(OC)ccc3n(-c3ccccc3)c12	24
COC(=O)c1oc2c3cc(OC)ccc3n(-c3ccccc3)c2c1OC	23
